Measurements: ChEMBL document CHEMBL5058577, “EUbOPEN Chemogenomics Library 2 (Multiplex)” (2022)

Tested on: Fibroblast
Assay: Multiplex assay against human fibroblast
Format: toxicity, cell-based
Outline: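 Four dyes were applied at seeding to live cells: Hoechst33342, BioTracker Green Microtubule Cytoskeleton Dye, MitoTracker Red and Annexin V Alexa Fluor 680. Imaging after compound addition used a CQ1 microscope at 37°C and 5% CO2. CellPathfinder machine-learning gating then sorted cells into Hoechst high-intensity objects or normal cells, normal cells into healthy, pyknosed or fragmented nuclei, and pyknosed cells into mitotic or apoptotic, with tubulin, mitochondrial-mass and membrane-permeability phenotypes given as per cents of healthy-nucleus cells.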

[1] = 12 h, 1 µM, compound concentration 1 uM, replicate 1
[2] = 12 h, 1 µM, compound concentration 1 uM, replicate 2
[3] = 12 h, 10 µM, compound concentration 10 uM, replicate 1
[4] = 12 h, 10 µM, compound concentration 10 uM, replicate 2
[5] = 24 h, 1 µM, compound concentration 1 uM, replicate 1
[6] = 24 h, 1 µM, compound concentration 1 uM, replicate 2
[7] = 24 h, 10 µM, compound concentration 10 uM, replicate 1
[8] = 24 h, 10 µM, compound concentration 10 uM, replicate 2
[9] = 48 h, 1 µM, compound concentration 1 uM, replicate 1
[10] = 48 h, 1 µM, compound concentration 1 uM, replicate 2
[11] = 48 h, 10 µM, compound concentration 10 uM, replicate 1
[12] = 48 h, 10 µM, compound concentration 10 uM, replicate 2

Compound: CSCC[C@H](NC=O)C(=O)N[C@@H](CC(C)C)C(=O)N[C@@H](Cc1ccccc1)C(=O)O
- Population Fragmented Nuclei (%) [1]: 18%
- Population Healthy Nuclei (%) [1]: 69%
- Population Mitochondria Different-Phenotype (%) [1]: 3%
- Population Tubulin-Different-Phenotype (%) [1]: 26%
- Total Cell Count [1]: 182
- Population Fragmented Nuclei (%) [2]: 29%
- Population Healthy Nuclei (%) [2]: 51%
- Population Mitochondria Different-Phenotype (%) [2]: 4%
- Population Tubulin-Different-Phenotype (%) [2]: 39%
- Total Cell Count [2]: 175
- Population Mitochondria Different-Phenotype (%) [3]: 5%
- Population Tubulin-Different-Phenotype (%) [3]: 24%
- Total Cell Count [3]: 112
- Population Fragmented Nuclei (%) [4]: 27%
- Population Healthy Nuclei (%) [4]: 39%
- Population Hoechst High Intensity Objects (%) [4]: 38%
- Population Membrane Permeable-Phenotype (%) [4]: 9%
- Population Mitochondria Different-Phenotype (%) [4]: 3%
- Population Normal (%) [4]: 61%
- Population Tubulin-Different-Phenotype (%) [4]: 35%
- Total Cell Count [4]: 315
- Population Healthy Nuclei (%) [5]: 73%
- Population Mitochondria Different-Phenotype (%) [5]: 4%
- Population Tubulin-Different-Phenotype (%) [5]: 18%
- Total Cell Count [5]: 173
- Population Fragmented Nuclei (%) [6]: 35%
- Population Healthy Nuclei (%) [6]: 46%
- Population Hoechst High Intensity Objects (%) [6]: 7%
- Population Mitochondria Different-Phenotype (%) [6]: 9%
- Population Normal (%) [6]: 92%
- Population Tubulin-Different-Phenotype (%) [6]: 43%
- Total Cell Count [6]: 179
- Population Fragmented Nuclei (%) [7]: 19%
- Population Membrane Permeable-Phenotype (%) [7]: 3%
- Population Mitochondria Different-Phenotype (%) [7]: 7%
- Population Tubulin-Different-Phenotype (%) [7]: 25%
- Total Cell Count [7]: 107
- Population Healthy Nuclei (%) [8]: 38%
- Population Hoechst High Intensity Objects (%) [8]: 32%
- Population Mitochondria Different-Phenotype (%) [8]: 10%
- Population Normal (%) [8]: 67%
- Population Tubulin-Different-Phenotype (%) [8]: 47%
- Total Cell Count [8]: 230
- Population Fragmented Nuclei (%) [9]: 16%
- Population Healthy Nuclei (%) [9]: 69%
- Population Mitochondria Different-Phenotype (%) [9]: 1%
- Population Tubulin-Different-Phenotype (%) [9]: 21%
- Total Cell Count [9]: 184
- Population Fragmented Nuclei (%) [10]: 36%
- Population Healthy Nuclei (%) [10]: 47%
- Population Mitochondria Different-Phenotype (%) [10]: 8%
- Population Tubulin-Different-Phenotype (%) [10]: 54%
- Total Cell Count [10]: 174
- Population Fragmented Nuclei (%) [11]: 18%
- Population Mitochondria Different-Phenotype (%) [11]: 4%
- Population Tubulin-Different-Phenotype (%) [11]: 24%
- Total Cell Count [11]: 110
- Population Healthy Nuclei (%) [12]: 44%
- Population Hoechst High Intensity Objects (%) [12]: 29%
- Population Membrane Permeable-Phenotype (%) [12]: 4%
- Population Mitochondria Different-Phenotype (%) [12]: 1%
- Population Normal (%) [12]: 70%
- Population Tubulin-Different-Phenotype (%) [12]: 47%
- Total Cell Count [12]: 231

Compound: Cc1nc2ccc(Oc3ccc(F)cc3)cc2c(=O)n1C[C@H]1CCCN(C(C)C)C1.Cl
- Population Apoptotic (%) [1]: 34%
- Population Fragmented Nuclei (%) [1]: 19%
- Population Healthy Nuclei (%) [1]: 67%
- Population Hoechst High Intensity Objects (%) [1]: 5%
- Population Membrane Permeable-Phenotype (%) [1]: 1%
- Population Mitochondria Different-Phenotype (%) [1]: 4%
- Population Mitotic Cells (%) [1]: 65%
- Population Normal (%) [1]: 94%
- Population Pyknosed Nuclei (%) [1]: 13%
- Population Tubulin-Different-Phenotype (%) [1]: 31%
- Total Cell Count [1]: 184
- Population Apoptotic (%) [2]: 44%
- Population Fragmented Nuclei (%) [2]: 24%
- Population Healthy Nuclei (%) [2]: 47%
- Population Hoechst High Intensity Objects (%) [2]: 9%
- Population Membrane Permeable-Phenotype (%) [2]: 21%
- Population Mitochondria Different-Phenotype (%) [2]: 8%
- Population Mitotic Cells (%) [2]: 55%
- Population Normal (%) [2]: 90%
- Population Pyknosed Nuclei (%) [2]: 29%
- Population Tubulin-Different-Phenotype (%) [2]: 70%
- Total Cell Count [2]: 111
- Population Apoptotic (%) [3]: 53%
- Population Fragmented Nuclei (%) [3]: 19%
- Population Healthy Nuclei (%) [3]: 61%
- Population Hoechst High Intensity Objects (%) [3]: 4%
- Population Membrane Permeable-Phenotype (%) [3]: 1%
- Population Mitochondria Different-Phenotype (%) [3]: 22%
- Population Mitotic Cells (%) [3]: 46%
- Population Normal (%) [3]: 95%
- Population Pyknosed Nuclei (%) [3]: 19%
- Population Tubulin-Different-Phenotype (%) [3]: 88%
- Total Cell Count [3]: 241
- Population Apoptotic (%) [4]: 61%
- Population Fragmented Nuclei (%) [4]: 36%
- Population Healthy Nuclei (%) [4]: 44%
- Population Hoechst High Intensity Objects (%) [4]: 3%
- Population Membrane Permeable-Phenotype (%) [4]: 5%
- Population Mitochondria Different-Phenotype (%) [4]: 25%
- Population Mitotic Cells (%) [4]: 38%
- Population Normal (%) [4]: 96%
- Population Tubulin-Different-Phenotype (%) [4]: 80%
- Total Cell Count [4]: 205
- Population Apoptotic (%) [5]: 66%
- Population Fragmented Nuclei (%) [5]: 17%
- Population Healthy Nuclei (%) [5]: 68%
- Population Hoechst High Intensity Objects (%) [5]: 3%
- Population Membrane Permeable-Phenotype (%) [5]: 1%
- Population Mitochondria Different-Phenotype (%) [5]: 6%
- Population Mitotic Cells (%) [5]: 33%
- Population Normal (%) [5]: 96%
- Population Pyknosed Nuclei (%) [5]: 13%
- Population Tubulin-Different-Phenotype (%) [5]: 30%
- Total Cell Count [5]: 186
- Population Apoptotic (%) [6]: 38%
- Population Fragmented Nuclei (%) [6]: 29%
- Population Healthy Nuclei (%) [6]: 50%
- Population Hoechst High Intensity Objects (%) [6]: 7%
- Population Membrane Permeable-Phenotype (%) [6]: 19%
- Population Mitochondria Different-Phenotype (%) [6]: 17%
- Population Mitotic Cells (%) [6]: 61%
- Population Normal (%) [6]: 92%
- Population Pyknosed Nuclei (%) [6]: 20%
- Population Tubulin-Different-Phenotype (%) [6]: 73%
- Total Cell Count [6]: 112
- Population Apoptotic (%) [7]: 67%
- Population Fragmented Nuclei (%) [7]: 27%
- Population Healthy Nuclei (%) [7]: 58%
- Population Hoechst High Intensity Objects (%) [7]: 3%
- Population Membrane Permeable-Phenotype (%) [7]: 0%
- Population Mitochondria Different-Phenotype (%) [7]: 27%
- Population Mitotic Cells (%) [7]: 32%
- Population Normal (%) [7]: 96%
- Population Pyknosed Nuclei (%) [7]: 13%
- Population Tubulin-Different-Phenotype (%) [7]: 84%
- Total Cell Count [7]: 290
- Population Apoptotic (%) [8]: 54%
- Population Fragmented Nuclei (%) [8]: 30%
- Population Healthy Nuclei (%) [8]: 52%
- Population Hoechst High Intensity Objects (%) [8]: 6%
- Population Membrane Permeable-Phenotype (%) [8]: 1%
- Population Mitochondria Different-Phenotype (%) [8]: 29%
- Population Mitotic Cells (%) [8]: 45%
- Population Normal (%) [8]: 93%
- Population Pyknosed Nuclei (%) [8]: 17%
- Population Tubulin-Different-Phenotype (%) [8]: 87%
- Total Cell Count [8]: 187
- Population Apoptotic (%) [9]: 66%
- Population Fragmented Nuclei (%) [9]: 25%
- Population Healthy Nuclei (%) [9]: 66%
- Population Hoechst High Intensity Objects (%) [9]: 3%
- Population Membrane Permeable-Phenotype (%) [9]: 0%
- Population Mitochondria Different-Phenotype (%) [9]: 2%
- Population Mitotic Cells (%) [9]: 33%
- Population Normal (%) [9]: 96%
- Population Pyknosed Nuclei (%) [9]: 8%
- Population Tubulin-Different-Phenotype (%) [9]: 33%
- Total Cell Count [9]: 184
- Population Apoptotic (%) [10]: 42%
- Population Fragmented Nuclei (%) [10]: 36%
- Population Healthy Nuclei (%) [10]: 44%
- Population Hoechst High Intensity Objects (%) [10]: 5%
- Population Membrane Permeable-Phenotype (%) [10]: 6%
- Population Mitochondria Different-Phenotype (%) [10]: 13%
- Population Mitotic Cells (%) [10]: 57%
- Population Normal (%) [10]: 94%
- Population Pyknosed Nuclei (%) [10]: 19%
- Population Tubulin-Different-Phenotype (%) [10]: 68%
- Total Cell Count [10]: 105
- Population Apoptotic (%) [11]: 66%
- Population Fragmented Nuclei (%) [11]: 23%
- Population Healthy Nuclei (%) [11]: 65%
- Population Hoechst High Intensity Objects (%) [11]: 9%
- Population Membrane Permeable-Phenotype (%) [11]: 0%
- Population Mitochondria Different-Phenotype (%) [11]: 20%
- Population Mitotic Cells (%) [11]: 33%
- Population Normal (%) [11]: 90%
- Population Pyknosed Nuclei (%) [11]: 10%
- Population Tubulin-Different-Phenotype (%) [11]: 85%
- Total Cell Count [11]: 290
- Population Apoptotic (%) [12]: 68%
- Population Fragmented Nuclei (%) [12]: 33%
- Population Healthy Nuclei (%) [12]: 53%
- Population Hoechst High Intensity Objects (%) [12]: 3%
- Population Membrane Permeable-Phenotype (%) [12]: 2%
- Population Mitochondria Different-Phenotype (%) [12]: 19%
- Population Mitotic Cells (%) [12]: 32%
- Population Normal (%) [12]: 96%
- Population Pyknosed Nuclei (%) [12]: 12%
- Total Cell Count [12]: 201
